{"source": "ChEMBL document CHEMBL5058577", "about": "“EUbOPEN Chemogenomics Library 2 (Multiplex)” (2022)", "test_system": "HEK-293T", "experiment": "Multiplex assay against HEK293T", "type": "toxicity, cell-based", "details": "human", "procedure,_shortened": "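Phenotypes for tubulin, mitochondrial mass and membrane permeability are expressed as per cents of healthy-nucleus cells. Cells were stained live at seeding with Hoechst33342, BioTracker Green Microtubule Cytoskeleton Dye, MitoTracker Red and Annexin V Alexa Fluor 680, then imaged after compound addition on a CQ1 microscope at 37°C and 5% CO2. Machine-learning gating in CellPathfinder separated Hoechst high-intensity objects from normal cells, divided normal cells by nuclear state (healthy, pyknosed, fragmented) and divided pyknosed cells into mitotic or apoptotic.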", "key": {"[1]": {"details": "12 h, 1 µM, compound concentration 1 uM, replicate 1"}, "[2]": {"details": "12 h, 1 µM, compound concentration 1 uM, replicate 2"}, "[3]": {"details": "12 h, 10 µM, compound concentration 10 uM, replicate 1"}, "[4]": {"details": "12 h, 10 µM, compound concentration 10 uM, replicate 2"}, "[5]": {"details": "24 h, 1 µM, compound concentration 1 uM, replicate 1"}, "[6]": {"details": "24 h, 1 µM, compound concentration 1 uM, replicate 2"}, "[7]": {"details": "24 h, 10 µM, compound concentration 10 uM, replicate 1"}, "[8]": {"details": "24 h, 10 µM, compound concentration 10 uM, replicate 2"}, "[9]": {"details": "48 h, 1 µM, compound concentration 1 uM, replicate 1"}, "[10]": {"details": "48 h, 1 µM, compound concentration 1 uM, replicate 2"}, "[11]": {"details": "48 h, 10 µM, compound concentration 10 uM, replicate 1"}, "[12]": {"details": "48 h, 10 µM, compound concentration 10 uM, replicate 2"}}, "data": [{"compound": "CNC[C@H](O)c1ccc(O)c(O)c1", "note": "[EPINEPHRINE]", "values": [{"measurement": "Population Apoptotic (%)", "setting": "[1]", "result": 20, "unit": "%"}, {"measurement": "Population Fragmented Nuclei (%)", "setting": "[1]", "result": 6, "unit": "%"}, {"measurement": "Population Healthy Nuclei (%)", "setting": "[1]", "result": 81, "unit": "%"}, {"measurement": "Population Hoechst High Intensity Objects (%)", "setting": "[1]", "result": 7, "unit": "%"}, {"measurement": "Population Membrane Permeable-Phenotype (%)", "setting": "[1]", "result": 0, "unit": "%"}, {"measurement": "Population Mitochondria Different-Phenotype (%)", "setting": "[1]", "result": 31, "unit": "%"}, {"measurement": "Population Mitotic Cells (%)", "setting": "[1]", "result": 80, "unit": "%"}, {"measurement": "Population Normal (%)", "setting": "[1]", "result": 92, "unit": "%"}, {"measurement": "Population Pyknosed Nuclei (%)", "setting": "[1]", "result": 11, "unit": "%"}, {"measurement": "Population Tubulin-Different-Phenotype (%)", "setting": "[1]", "result": 26, "unit": "%"}, {"measurement": "Population Apoptotic (%)", "setting": "[2]", "result": 56, "unit": "%"}, {"measurement": "Population Hoechst High Intensity Objects (%)", "setting": "[2]", "result": 6, "unit": "%"}, {"measurement": "Population Mitochondria Different-Phenotype (%)", "setting": "[2]", "result": 65, "unit": "%"}, {"measurement": "Population Mitotic Cells (%)", "setting": "[2]", "result": 43, "unit": "%"}, {"measurement": "Population Normal (%)", "setting": "[2]", "result": 93, "unit": "%"}, {"measurement": "Population Tubulin-Different-Phenotype (%)", "setting": "[2]", "result": 27, "unit": "%"}, {"measurement": "Population Apoptotic (%)", "setting": "[3]", "result": 55, "unit": "%"}, {"measurement": "Population Fragmented Nuclei (%)", "setting": "[3]", "result": 12, "unit": "%"}, {"measurement": "Population Healthy Nuclei (%)", "setting": "[3]", "result": 75, "unit": "%"}, {"measurement": "Population Hoechst High Intensity Objects (%)", "setting": "[3]", "result": 9, "unit": "%"}, {"measurement": "Population Membrane Permeable-Phenotype (%)", "setting": "[3]", "result": 1, "unit": "%"}, {"measurement": "Population Mitochondria Different-Phenotype (%)", "setting": "[3]", "result": 65, "unit": "%"}, {"measurement": "Population Mitotic Cells (%)", "setting": "[3]", "result": 44, "unit": "%"}, {"measurement": "Population Normal (%)", "setting": "[3]", "result": 90, "unit": "%"}, {"measurement": "Population Pyknosed Nuclei (%)", "setting": "[3]", "result": 11, "unit": "%"}, {"measurement": "Population Tubulin-Different-Phenotype (%)", "setting": "[3]", "result": 39, "unit": "%"}, {"measurement": "Population Apoptotic (%)", "setting": "[4]", "result": 56, "unit": "%"}, {"measurement": "Population Fragmented Nuclei (%)", "setting": "[4]", "result": 11, "unit": "%"}, {"measurement": "Population Healthy Nuclei (%)", "setting": "[4]", "result": 61, "unit": "%"}, {"measurement": "Population Hoechst High Intensity Objects (%)", "setting": "[4]", "result": 40, "unit": "%"}, {"measurement": "Population Membrane Permeable-Phenotype (%)", "setting": "[4]", "result": 0, "unit": "%"}, {"measurement": "Population Mitochondria Different-Phenotype (%)", "setting": "[4]", "result": 62, "unit": "%"}, {"measurement": "Population Mitotic Cells (%)", "setting": "[4]", "result": 43, "unit": "%"}, {"measurement": "Population Normal (%)", "setting": "[4]", "result": 59, "unit": "%"}, {"measurement": "Population Pyknosed Nuclei (%)", "setting": "[4]", "result": 26, "unit": "%"}, {"measurement": "Population Tubulin-Different-Phenotype (%)", "setting": "[4]", "result": 25, "unit": "%"}, {"measurement": "Population Apoptotic (%)", "setting": "[5]", "result": 19, "unit": "%"}, {"measurement": "Population Fragmented Nuclei (%)", "setting": "[5]", "result": 9, "unit": "%"}, {"measurement": "Population Healthy Nuclei (%)", "setting": "[5]", "result": 80, "unit": "%"}, {"measurement": "Population Hoechst High Intensity Objects (%)", "setting": "[5]", "result": 5, "unit": "%"}, {"measurement": "Population Membrane Permeable-Phenotype (%)", "setting": "[5]", "result": 0, "unit": "%"}, {"measurement": "Population Mitochondria Different-Phenotype (%)", "setting": "[5]", "result": 25, "unit": "%"}, {"measurement": "Population Mitotic Cells (%)", "setting": "[5]", "result": 80, "unit": "%"}, {"measurement": "Population Normal (%)", "setting": "[5]", "result": 94, "unit": "%"}, {"measurement": "Population Pyknosed Nuclei (%)", "setting": "[5]", "result": 9, "unit": "%"}, {"measurement": "Population Tubulin-Different-Phenotype (%)", "setting": "[5]", "result": 21, "unit": "%"}, {"measurement": "Population Apoptotic (%)", "setting": "[6]", "result": 36, "unit": "%"}, {"measurement": "Population Hoechst High Intensity Objects (%)", "setting": "[6]", "result": 7, "unit": "%"}, {"measurement": "Population Membrane Permeable-Phenotype (%)", "setting": "[6]", "result": 1, "unit": "%"}, {"measurement": "Population Mitochondria Different-Phenotype (%)", "setting": "[6]", "result": 41, "unit": "%"}, {"measurement": "Population Mitotic Cells (%)", "setting": "[6]", "result": 63, "unit": "%"}, {"measurement": "Population Normal (%)", "setting": "[6]", "result": 92, "unit": "%"}, {"measurement": "Population Pyknosed Nuclei (%)", "setting": "[6]", "result": 10, "unit": "%"}, {"measurement": "Population Tubulin-Different-Phenotype (%)", "setting": "[6]", "result": 18, "unit": "%"}, {"measurement": "Population Apoptotic (%)", "setting": "[7]", "result": 50, "unit": "%"}, {"measurement": "Population Fragmented Nuclei (%)", "setting": "[7]", "result": 13, "unit": "%"}, {"measurement": "Population Healthy Nuclei (%)", "setting": "[7]", "result": 75, "unit": "%"}, {"measurement": "Population Hoechst High Intensity Objects (%)", "setting": "[7]", "result": 8, "unit": "%"}, {"measurement": "Population Membrane Permeable-Phenotype (%)", "setting": "[7]", "result": 0, "unit": "%"}, {"measurement": "Population Mitochondria Different-Phenotype (%)", "setting": "[7]", "result": 50, "unit": "%"}, {"measurement": "Population Mitotic Cells (%)", "setting": "[7]", "result": 50, "unit": "%"}, {"measurement": "Population Normal (%)", "setting": "[7]", "result": 91, "unit": "%"}, {"measurement": "Population Pyknosed Nuclei (%)", "setting": "[7]", "result": 11, "unit": "%"}, {"measurement": "Population Tubulin-Different-Phenotype (%)", "setting": "[7]", "result": 36, "unit": "%"}, {"measurement": "Population Apoptotic (%)", "setting": "[8]", "result": 80, "unit": "%"}, {"measurement": "Population Fragmented Nuclei (%)", "setting": "[8]", "result": 11, "unit": "%"}, {"measurement": "Population Healthy Nuclei (%)", "setting": "[8]", "result": 71, "unit": "%"}, {"measurement": "Population Hoechst High Intensity Objects (%)", "setting": "[8]", "result": 39, "unit": "%"}, {"measurement": "Population Mitochondria Different-Phenotype (%)", "setting": "[8]", "result": 43, "unit": "%"}, {"measurement": "Population Mitotic Cells (%)", "setting": "[8]", "result": 19, "unit": "%"}, {"measurement": "Population Normal (%)", "setting": "[8]", "result": 60, "unit": "%"}, {"measurement": "Population Pyknosed Nuclei (%)", "setting": "[8]", "result": 17, "unit": "%"}, {"measurement": "Population Tubulin-Different-Phenotype (%)", "setting": "[8]", "result": 25, "unit": "%"}, {"measurement": "Population Apoptotic (%)", "setting": "[9]", "result": 16, "unit": "%"}, {"measurement": "Population Fragmented Nuclei (%)", "setting": "[9]", "result": 11, "unit": "%"}, {"measurement": "Population Healthy Nuclei (%)", "setting": "[9]", "result": 81, "unit": "%"}, {"measurement": "Population Hoechst High Intensity Objects (%)", "setting": "[9]", "result": 3, "unit": "%"}, {"measurement": "Population Membrane Permeable-Phenotype (%)", "setting": "[9]", "result": 1, "unit": "%"}, {"measurement": "Population Mitochondria Different-Phenotype (%)", "setting": "[9]", "result": 13, "unit": "%"}, {"measurement": "Population Mitotic Cells (%)", "setting": "[9]", "result": 83, "unit": "%"}, {"measurement": "Population Normal (%)", "setting": "[9]", "result": 96, "unit": "%"}, {"measurement": "Population Pyknosed Nuclei (%)", "setting": "[9]", "result": 7, "unit": "%"}, {"measurement": "Population Tubulin-Different-Phenotype (%)", "setting": "[9]", "result": 9, "unit": "%"}, {"measurement": "Population Apoptotic (%)", "setting": "[10]", "result": 35, "unit": "%"}, {"measurement": "Population Fragmented Nuclei (%)", "setting": "[10]", "result": 12, "unit": "%"}, {"measurement": "Population Healthy Nuclei (%)", "setting": "[10]", "result": 78, "unit": "%"}, {"measurement": "Population Mitochondria Different-Phenotype (%)", "setting": "[10]", "result": 24, "unit": "%"}, {"measurement": "Population Mitotic Cells (%)", "setting": "[10]", "result": 64, "unit": "%"}, {"measurement": "Population Pyknosed Nuclei (%)", "setting": "[10]", "result": 8, "unit": "%"}, {"measurement": "Population Tubulin-Different-Phenotype (%)", "setting": "[10]", "result": 15, "unit": "%"}, {"measurement": "Population Apoptotic (%)", "setting": "[11]", "result": 33, "unit": "%"}, {"measurement": "Population Fragmented Nuclei (%)", "setting": "[11]", "result": 21, "unit": "%"}, {"measurement": "Population Healthy Nuclei (%)", "setting": "[11]", "result": 72, "unit": "%"}, {"measurement": "Population Hoechst High Intensity Objects (%)", "setting": "[11]", "result": 3, "unit": "%"}, {"measurement": "Population Membrane Permeable-Phenotype (%)", "setting": "[11]", "result": 0, "unit": "%"}, {"measurement": "Population Mitochondria Different-Phenotype (%)", "setting": "[11]", "result": 25, "unit": "%"}, {"measurement": "Population Mitotic Cells (%)", "setting": "[11]", "result": 66, "unit": "%"}, {"measurement": "Population Normal (%)", "setting": "[11]", "result": 96, "unit": "%"}, {"measurement": "Population Pyknosed Nuclei (%)", "setting": "[11]", "result": 5, "unit": "%"}, {"measurement": "Population Tubulin-Different-Phenotype (%)", "setting": "[11]", "result": 11, "unit": "%"}, {"measurement": "Population Apoptotic (%)", "setting": "[12]", "result": 69, "unit": "%"}, {"measurement": "Population Fragmented Nuclei (%)", "setting": "[12]", "result": 17, "unit": "%"}, {"measurement": "Population Healthy Nuclei (%)", "setting": "[12]", "result": 67, "unit": "%"}, {"measurement": "Population Hoechst High Intensity Objects (%)", "setting": "[12]", "result": 21, "unit": "%"}, {"measurement": "Population Mitochondria Different-Phenotype (%)", "setting": "[12]", "result": 34, "unit": "%"}, {"measurement": "Population Mitotic Cells (%)", "setting": "[12]", "result": 30, "unit": "%"}, {"measurement": "Population Normal (%)", "setting": "[12]", "result": 78, "unit": "%"}, {"measurement": "Population Pyknosed Nuclei (%)", "setting": "[12]", "result": 14, "unit": "%"}, {"measurement": "Population Tubulin-Different-Phenotype (%)", "setting": "[12]", "result": 13, "unit": "%"}]}]}
